Laboratory results as given in ChEMBL document CHEMBL1138172, “Selective irreversible inhibition of fructose 1,6-bisphosphate aldolase from Trypanosoma brucei” (J Med Chem, 2006).
Active and inactive are the calls of the source. The calls are words filed in the database; no cut-off is given here.

Key:
[1] = target: T1, Fructose-bisphosphate aldolase, glycosomal (Trypanosoma brucei brucei) (UniProt P07752); assay: Protection of inhibitory activity by HBP against Trypanosoma brucei aldolase at 0.1 mM after 15 min; design: scale not given: the % may be the effect or the level left
T1 sequence (whole entry): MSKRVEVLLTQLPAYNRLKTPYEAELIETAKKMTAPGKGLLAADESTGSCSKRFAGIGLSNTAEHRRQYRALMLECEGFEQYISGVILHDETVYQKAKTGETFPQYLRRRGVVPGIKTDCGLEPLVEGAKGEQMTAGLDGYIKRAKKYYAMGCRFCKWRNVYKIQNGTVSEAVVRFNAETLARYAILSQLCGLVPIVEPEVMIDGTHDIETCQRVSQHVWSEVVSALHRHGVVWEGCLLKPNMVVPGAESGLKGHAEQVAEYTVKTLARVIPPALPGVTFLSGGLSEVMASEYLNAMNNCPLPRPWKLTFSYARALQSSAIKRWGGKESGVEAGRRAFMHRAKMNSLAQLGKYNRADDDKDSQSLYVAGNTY

[2] = target: T1, Fructose-bisphosphate aldolase, glycosomal (Trypanosoma brucei brucei); assay: Protection of inhibitory activity by FBP against Trypanosoma brucei aldolase at 10 mM after 15 min; design: scale not given: the % may be the effect or the level left
[3] = target: T1, Fructose-bisphosphate aldolase, glycosomal (Trypanosoma brucei brucei); assay: Protection of inhibitory activity by HBP against Trypanosoma brucei aldolase at 0.1 mM after 5 min; design: scale not given: the % may be the effect or the level left
[4] = target: T2, Fructose-1,6-bisphospate aldolase (Leishmania mexicana) (UniProt Q9U5N6); assay: Residual activity against Leishmania mexicana class1 Aldolase at 100 uM after 15 min
T2 sequence (whole entry): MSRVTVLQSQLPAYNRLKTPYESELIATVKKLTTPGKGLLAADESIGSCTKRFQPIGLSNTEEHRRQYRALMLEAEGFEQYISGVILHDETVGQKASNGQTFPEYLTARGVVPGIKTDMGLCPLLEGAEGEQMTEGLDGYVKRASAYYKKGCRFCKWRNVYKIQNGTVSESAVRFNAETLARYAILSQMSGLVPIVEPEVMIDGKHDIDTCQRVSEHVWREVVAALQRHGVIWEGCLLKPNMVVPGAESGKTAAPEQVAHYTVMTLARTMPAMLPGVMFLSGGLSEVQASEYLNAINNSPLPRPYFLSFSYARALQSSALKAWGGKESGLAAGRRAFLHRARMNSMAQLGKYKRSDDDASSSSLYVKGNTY
Method in brief: (§1)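 Aldolases from different sources, including mammalian (human liver) and protozoan parasite enzymes, were each incubated at 0.2 mg/mL with the inhibitor at 100 µM. Residual enzyme activity was then measured.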

[5] = target: T1, Fructose-bisphosphate aldolase, glycosomal (Trypanosoma brucei brucei); assay: Protection of inhibitory activity by DHAP against Trypanosoma brucei aldolase at 0.25 mM after 5 min; design: scale not given: the % may be the effect or the level left
[6] = target: T1, Fructose-bisphosphate aldolase, glycosomal (Trypanosoma brucei brucei); assay: Protection of inhibitory activity by DHAP against Trypanosoma brucei aldolase at 0.5 mM after 5 min; design: scale not given: the % may be the effect or the level left
[7] = target: T1, Fructose-bisphosphate aldolase, glycosomal (Trypanosoma brucei brucei); assay: Protection of inhibitory activity by DHAP against Trypanosoma brucei aldolase at 0.25 mM after 15 min; design: scale not given: the % may be the effect or the level left
[8] = target: T1, Fructose-bisphosphate aldolase, glycosomal (Trypanosoma brucei brucei); assay: Inhibitory activity against mutated recombinant Trypanosoma brucei aldolase K116M
[9] = target: T1, Fructose-bisphosphate aldolase, glycosomal (Trypanosoma brucei brucei); assay: Residual activity against Trypanosoma brucei class1 Aldolase at 0.5 mM after 5 min
[10] = target: T3, Fructose-bisphosphate aldolase A (Oryctolagus cuniculus) (UniProt P00883); assay: Residual activity against rabbit muscle class1 Aldolase at 1 mM after 5 min; details: Muscle tissue
T3 sequence (whole entry): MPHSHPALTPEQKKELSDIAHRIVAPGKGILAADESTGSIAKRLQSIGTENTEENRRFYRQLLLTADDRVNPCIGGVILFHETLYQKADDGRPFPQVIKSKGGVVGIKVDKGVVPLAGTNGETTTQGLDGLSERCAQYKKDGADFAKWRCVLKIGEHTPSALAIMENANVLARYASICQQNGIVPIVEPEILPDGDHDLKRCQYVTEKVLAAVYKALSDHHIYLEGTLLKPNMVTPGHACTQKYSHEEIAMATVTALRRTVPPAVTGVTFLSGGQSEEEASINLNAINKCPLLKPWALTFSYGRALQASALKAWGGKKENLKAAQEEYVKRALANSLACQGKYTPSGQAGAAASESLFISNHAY

[11] = target: T1, Fructose-bisphosphate aldolase, glycosomal (Trypanosoma brucei brucei); assay: Residual activity against Trypanosoma brucei class1 Aldolase at 0.5 mM after 15 min
[12] = target: T1, Fructose-bisphosphate aldolase, glycosomal (Trypanosoma brucei brucei); assay: Residual activity against Trypanosoma brucei class1 Aldolase at 100 uM after 15 min; method in brief: as §1
[13] = target: T4, Fructose-bisphosphate aldolase, glycosomal (Trypanosoma brucei brucei, UniProt P07752); assay: Inhibition of Trypanosoma brucei class1 Aldolase
T4 sequence (P07752 whole entry): T1 sequence (whole entry)

[14] = target: T1, Fructose-bisphosphate aldolase, glycosomal (Trypanosoma brucei brucei); assay: Protection of inhibitory activity by NBP against Trypanosoma brucei aldolase at 1 mM after 15 min; design: scale not given: the % may be the effect or the level left
[15] = target: T1, Fructose-bisphosphate aldolase, glycosomal (Trypanosoma brucei brucei); assay: Protection of inhibitory activity by FBP against Trypanosoma brucei aldolase at 10 mM after 5 min; design: scale not given: the % may be the effect or the level left
[16] = target: T1, Fructose-bisphosphate aldolase, glycosomal (Trypanosoma brucei brucei); assay: Protection of inhibitory activity by NBP against Trypanosoma brucei aldolase at 1 mM after 5 min; design: scale not given: the % may be the effect or the level left
[17] = target: T1, Fructose-bisphosphate aldolase, glycosomal (Trypanosoma brucei brucei); assay: Protection of inhibitory activity by DHAP against Trypanosoma brucei aldolase at 1 mM after 15 min; design: scale not given: the % may be the effect or the level left
[18] = target: T3, Fructose-bisphosphate aldolase A (Oryctolagus cuniculus); assay: Residual activity against rabbit muscle class1 Aldolase at 0.1 mM after 15 min; details: Muscle tissue
[19] = target: T1, Fructose-bisphosphate aldolase, glycosomal (Trypanosoma brucei brucei); assay: Protection of inhibitory activity by FBP against Trypanosoma brucei aldolase at 1 mM after 15 min; design: scale not given: the % may be the effect or the level left
[20] = target: T1, Fructose-bisphosphate aldolase, glycosomal (Trypanosoma brucei brucei); assay: Protection of inhibitory activity by DHAP against Trypanosoma brucei aldolase at 10 mM after 15 min; design: scale not given: the % may be the effect or the level left
[21] = target: T1, Fructose-bisphosphate aldolase, glycosomal (Trypanosoma brucei brucei); assay: Residual activity against Trypanosoma brucei class1 Aldolase at 0.02 mM after 5 min
[22] = target: T1, Fructose-bisphosphate aldolase, glycosomal (Trypanosoma brucei brucei); assay: Protection of inhibitory activity by DHAP against Trypanosoma brucei aldolase at 10 mM after 5 min; design: scale not given: the % may be the effect or the level left
[23] = target: T3, Fructose-bisphosphate aldolase A (Oryctolagus cuniculus); assay: Residual activity against rabbit muscle class1 Aldolase at 0.1 mM after 5 min; details: Muscle tissue
[24] = target: T1, Fructose-bisphosphate aldolase, glycosomal (Trypanosoma brucei brucei); assay: Protection of inhibitory activity by FBP against Trypanosoma brucei aldolase at 1 mM after 5 min; design: scale not given: the % may be the effect or the level left
[25] = target: T5, Aldolase (Plasmodium falciparum) (UniProt Q27744); assay: Residual activity against Plasmodium falciparum class1 Aldolase at 100 uM after 15 min; method in brief: as §1
T5 sequence (whole entry): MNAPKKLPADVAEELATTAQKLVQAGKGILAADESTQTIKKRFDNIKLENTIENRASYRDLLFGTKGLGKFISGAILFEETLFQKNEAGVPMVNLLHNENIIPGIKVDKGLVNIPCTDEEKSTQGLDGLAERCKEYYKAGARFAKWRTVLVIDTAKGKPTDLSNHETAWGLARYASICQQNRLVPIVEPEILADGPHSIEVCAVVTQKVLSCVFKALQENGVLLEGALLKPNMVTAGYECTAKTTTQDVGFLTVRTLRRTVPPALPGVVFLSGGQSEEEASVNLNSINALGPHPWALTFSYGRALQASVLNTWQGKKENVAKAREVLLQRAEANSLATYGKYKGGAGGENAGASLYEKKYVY

[26] = target: T1, Fructose-bisphosphate aldolase, glycosomal (Trypanosoma brucei brucei); assay: Protection of inhibitory activity by HBP against Trypanosoma brucei aldolase at 1 mM after 15 min; design: scale not given: the % may be the effect or the level left
[27] = target: T1, Fructose-bisphosphate aldolase, glycosomal (Trypanosoma brucei brucei); assay: Protection of inhibitory activity by HBP against Trypanosoma brucei aldolase at 1 mM after 5 min; design: scale not given: the % may be the effect or the level left
[28] = target: T1, Fructose-bisphosphate aldolase, glycosomal (Trypanosoma brucei brucei); assay: Residual activity against Trypanosoma brucei class1 Aldolase at 0.02 mM after 15 min
[29] = target: T3, Fructose-bisphosphate aldolase A (Oryctolagus cuniculus); assay: Residual activity against rabbit muscle class1 Aldolase at 1 mM after 15 min; details: Muscle tissue
[30] = target: T1, Fructose-bisphosphate aldolase, glycosomal (Trypanosoma brucei brucei); assay: Protection of inhibitory activity by DHAP against Trypanosoma brucei aldolase at 1 mM after 5 min; design: scale not given: the % may be the effect or the level left
[31] = target: T1, Fructose-bisphosphate aldolase, glycosomal (Trypanosoma brucei brucei); assay: Protection of inhibitory activity by DHAP against Trypanosoma brucei aldolase at 0.5 mM after 15 min; design: scale not given: the % may be the effect or the level left
[32] = target: Fructose-bisphosphate aldolase B (Homo sapiens) (UniProt P05062); assay: Residual activity against human liver class1 Aldolase at 100 uM after 15 min
Fructose-bisphosphate aldolase B (Homo sapiens), sequence (P05062 whole entry, looked up): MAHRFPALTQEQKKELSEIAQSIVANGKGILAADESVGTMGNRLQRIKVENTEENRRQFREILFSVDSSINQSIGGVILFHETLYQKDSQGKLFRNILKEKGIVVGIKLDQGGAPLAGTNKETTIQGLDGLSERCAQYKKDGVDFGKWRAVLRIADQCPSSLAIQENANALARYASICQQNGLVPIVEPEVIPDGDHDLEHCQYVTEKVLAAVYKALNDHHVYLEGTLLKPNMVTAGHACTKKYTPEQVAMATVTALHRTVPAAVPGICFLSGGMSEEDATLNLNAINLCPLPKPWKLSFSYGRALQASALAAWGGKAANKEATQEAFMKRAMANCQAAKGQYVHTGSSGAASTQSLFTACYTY

## O=Cc1c(O)ccc2cc(OP(=O)(O)O)ccc12
[1]
  Activity: 100%
[2]
  Activity: 89%
[3]
  Activity: 100%
[4]
  Activity: 15%
[5]
  Activity: 56%
[6]
  Activity: 63%
[7]
  Activity: 48%
[8]
  inhibition: inactive
[9]
  Activity: < 20%
[10]
  Activity: 80%
[11]
  Activity: 0%
[12]
  Activity: < 0.5%
[13]
  Ki: 23 µM
[14]
  Activity: 100%
[15]
  Activity: 100%
[16]
  Activity: 100%
[17]
  Activity: 52%
[18]
  Activity: 100%
[19]
  Activity: 51%
[20]
  Activity: 70%
[21]
  Activity: 75%
[22]
  Activity: 80%
[23]
  Activity: 100%
[24]
  Activity: 80%
[25]
  Activity: 30%
[26]
  Activity: 100%
[27]
  Activity: 100%
[28]
  Activity: 50%
[29]
  Activity: 80%
[30]
  Activity: 60%
[31]
  Activity: 44%
[32]
  Activity: 100%
